Assay results reported in ChEMBL document CHEMBL4425094, “Novel Benzo[a]quinolizidine Analogs Induce Cancer Cell Death through Paraptosis and Apoptosis” (J Med Chem, 2016).
pIC50: −log10 of the molar value.

How the values were obtained:
PC-3 = test: Cytotoxicity against human PC3 cells assessed as cell growth inhibition after 24 hrs by MTT assay; assay type: functional, cell-based; settings: PC-3, 24 h
Summary of the method: (§1)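 Cells seeded 24 h in RPMI 1640 + 10% FBS. RWPE-1 was kept in K-SFM with bovine pituitary extract and EGF. Cells then exposed to compounds for 24 h at 37 °C, 5% CO2, with DMSO vehicle and docetaxel as positive control. MTT added for 4 h, absorbance read at 570 nm. Triplicate runs, IC50 reported as mean of three experiments.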

MCF7 = test: Cytotoxicity against human MCF7 cells assessed as cell growth inhibition after 24 hrs by MTT assay; assay type: functional, cell-based; settings: MCF7, 24 h; summary of the method: as §1
DU-145 = test: Cytotoxicity against human DU145 cells assessed as cell growth inhibition after 24 hrs by MTT assay; assay type: functional, cell-based; settings: DU-145, 24 h; summary of the method: as §1
MDA-MB-231 = test: Cytotoxicity against human MDA-MB-231 cells assessed as cell growth inhibition after 24 hrs by MTT assay; assay type: functional, cell-based; settings: MDA-MB-231, 24 h; summary of the method: as §1
HeLa = test: Cytotoxicity against human HeLa cells assessed as cell growth inhibition after 24 hrs by MTT assay; assay type: functional, cell-based; summary of the method: as §1
RWPE-1 = test: Cytotoxicity against human RWPE1 cells assessed as cell growth inhibition after 24 hrs by MTT assay; assay type: cell-based; settings: RWPE-1, 24 h; summary of the method: as §1
K562 = test: Cytotoxicity against human K562 cells assessed as cell growth inhibition after 24 hrs by MTT assay; assay type: functional, cell-based; settings: K562, 24 h; summary of the method: as §1

| SMILES | pIC50 (PC-3) | pIC50 (MCF7) | pIC50 (DU-145) | pIC50 (MDA-MB-231) | pIC50 (HeLa) | pIC50 (RWPE-1) | pIC50 (K562) |
| --- | --- | --- | --- | --- | --- | --- | --- |
| O=C1C[C@@H](c2ccc([N+](=O)[O-])cc2)N2CCc3cc(OCc4ccccc4)c(OCc4ccccc4)cc3[C@@H]2C1 | < 4.70 | < 4.70 | < 4.70 | < 4.70 | < 4.70 | < 4.70 | < 4.70 |
| CCCCCCCCCCCCCCCCOc1cc2c(cc1OCCCCCCCCCCCCCCCC)[C@@H]1CC(=O)C[C@@H](C)N1CC2 | < 4.70 | < 4.70 | < 4.70 | < 4.70 | < 4.70 | < 4.70 | < 4.70 |
| Oc1cc2c(cc1O)[C@@H]1C[C@@H](O)C[C@@H](c3ccccc3)N1CC2 | < 4.70 | < 4.70 | < 4.70 | < 4.70 | < 4.70 | < 4.70 | < 4.70 |
| COc1ccc([C@@H]2CC(=O)C[C@H]3c4cc(OCc5cc(F)cc(F)c5)c(OCc5cc(F)cc(F)c5)cc4CCN23)cc1OC (relative stereo) | < 4.70 | < 4.70 | < 4.70 | < 4.70 | < 4.70 | < 4.70 | < 4.70 |
| CC[C@@H]1C[C@@H](O)C[C@H]2c3cc(OCc4ccccc4)c(OCc4ccccc4)cc3CCN12 | 5.67 | 5.55 | 5.77 | 5.54 | 5.61 | 5.66 | 5.85 |
| O[C@]1(c2ccccc2)C[C@@H](c2ccccc2)N2CCc3cc(OCc4ccccc4)c(OCc4ccccc4)cc3[C@@H]2C1 | < 4.70 | < 4.70 | < 4.70 | < 4.70 | < 4.70 | < 4.70 | < 4.70 |
| C[C@@H]1CC(=O)C[C@H]2c3cc(OCc4cccc(F)c4)c(OCc4cccc(F)c4)cc3CCN12 | < 4.70 | < 4.70 | < 4.70 | 5.89 | < 4.70 | < 4.70 | < 4.70 |
| CCC[C@@H]1C[C@H](O)C/C=C(/CC)[C@H]2c3cc(OCc4ccccc4)c(OCc4ccccc4)cc3CCN12 | < 4.70 | < 4.70 | < 4.70 | < 4.70 | < 4.70 | < 4.70 | < 4.70 |
| CCCCCCCCCCCCCCCCOc1cc2c(cc1OCCCCCCCCCCCCCCCC)[C@@H]1C[C@@H](O)C[C@@H](C)N1CC2 | < 4.70 | < 4.70 | < 4.70 | < 4.70 | < 4.70 | < 4.70 | < 4.70 |
| C[C@@H]1C[C@@](C)(O)C[C@H]2c3cc(OCc4ccc(C(C)(C)C)cc4)c(OCc4ccc(C(C)(C)C)cc4)cc3CCN12 | 5.95 | 5.58 | 5.84 | 6.01 | 6.04 | 5.39 | 5.87 |
| COc1ccc([C@@H]2C[C@@H](O)C[C@H]3c4cc(OCc5cc(F)cc(F)c5)c(OCc5cc(F)cc(F)c5)cc4CCN23)cc1OC | 5.77 | 5.45 | 5.40 | 5.89 | 5.33 | 5.65 | 5.41 |
| O=C1C[C@@H](c2ccccc2)N2CCc3cc4c(cc3[C@@H]2C1)OCO4 (relative stereo) | < 4.70 | < 4.70 | < 4.70 | < 4.70 | < 4.70 | < 4.70 | < 4.70 |
| O[C@H]1C[C@@H](c2ccccc2)N2CCc3cc(OCc4ccccc4)c(OCc4ccccc4)cc3[C@@H]2C1 | < 4.70 | < 4.70 | < 4.70 | < 4.70 | < 4.70 | < 4.70 | < 4.70 |
| COc1cc2c(cc1OC)[C@@H]1CC(=O)C[C@@H](c3ccccc3)N1CC2 (relative stereo) | < 4.70 | < 4.70 | < 4.70 | < 4.70 | < 4.70 | < 4.70 | < 4.70 |
| COc1ccc([C@@H]2C[C@H](O)C[C@H]3c4cc(OCc5cc(F)cc(F)c5)c(OCc5cc(F)cc(F)c5)cc4CCN23)cc1OC | < 4.70 | < 4.70 | < 4.70 | < 4.70 | < 4.70 | < 4.70 | < 4.70 |
| CCCCCCOc1cc2c(cc1OCCCCCC)[C@@H]1C[C@H](O)C[C@@H](C)N1CC2 | < 4.70 | < 4.70 | < 4.70 | < 4.70 | < 4.70 | < 4.70 | < 4.70 |
| CCOC1c2cc(OCc3cc(C)cc(C)c3)c(OCc3cc(C)cc(C)c3)cc2CCN1C(=O)OC(C)(C)C (stereo unspecified) | < 4.70 | < 4.70 | < 4.70 | < 4.70 | < 4.70 | < 4.70 | < 4.70 |

| SMILES | pIC50 (PC-3) | pIC50 (MCF7) | pIC50 (DU-145) | pIC50 (MDA-MB-231) | pIC50 (HeLa) | pIC50 (RWPE-1) | pIC50 (K562) |
| --- | --- | --- | --- | --- | --- | --- | --- |
| COc1ccc([C@@H]2C[C@H](O)C[C@H]3c4cc(OCc5ccccc5)c(OCc5ccccc5)cc4CCN23)cc1 | < 4.70 | < 4.70 | < 4.70 | < 4.70 | < 4.70 | < 4.70 | < 4.70 |
| O[C@@H]1C[C@@H](c2ccc(-c3ccccc3)cc2)N2CCc3cc(OCc4ccccc4)c(OCc4ccccc4)cc3[C@@H]2C1 | 5.94 | 6.55 | 5.87 | 5.48 | 5.47 | 5.35 | 5.49 |
| CC[C@@H]1C[C@@H](O)C/C=C(/C)[C@H]2c3cc(OCc4ccccc4)c(OCc4ccccc4)cc3CCN12 | < 4.70 | < 4.70 | < 4.70 | < 4.70 | < 4.70 | < 4.70 | < 4.70 |
| O=C1C[C@@H](c2ccccc2)N2CCc3cc(OCc4ccccc4)ccc3[C@@H]2C1 (relative stereo) | < 4.70 | < 4.70 | < 4.70 | < 4.70 | < 4.70 | < 4.70 | < 4.70 |
| O[C@@H]1C[C@@H](c2ccccc2)N2CCc3ccc(OCc4ccccc4)cc3[C@@H]2C1 | < 4.70 | < 4.70 | < 4.70 | < 4.70 | < 4.70 | < 4.70 | < 4.70 |
| COc1ccc([C@@H]2C[C@@H](O)C[C@H]3c4cc(OCc5ccccc5)c(OCc5ccccc5)cc4CCN23)cc1 | < 4.70 | < 4.70 | < 4.70 | < 4.70 | < 4.70 | < 4.70 | < 4.70 |
| C[C@@H]1C[C@@](C)(O)C[C@H]2c3cc(OCc4ccc(Br)cc4)c(OCc4ccc(Br)cc4)cc3CCN12 | 6.10 | 6.08 | 5.71 | 5.92 | 5.73 | 5.53 | 5.75 |
| C[C@@H]1C[C@H](O)C[C@H]2c3cc(OCc4cccc(F)c4)c(OCc4cccc(F)c4)cc3CCN12 | 5.87 | 6.21 | 5.52 | 5.91 | 5.88 | 5.35 | 5.97 |
| C/C=C/C(=O)CC1c2cc(OCc3cc(C)cc(C)c3)c(OCc3cc(C)cc(C)c3)cc2CCN1C(=O)OC(C)(C)C (stereo unspecified) | < 4.70 | < 4.70 | < 4.70 | < 4.70 | < 4.70 | < 4.70 | < 4.70 |
| CCC[C@@H]1CC(=O)C/C=C(/CC)[C@H]2c3cc(OCc4ccccc4)c(OCc4ccccc4)cc3CCN12 (relative stereo) | < 4.70 | < 4.70 | < 4.70 | < 4.70 | < 4.70 | < 4.70 | < 4.70 |
| CC[C@@H]1CC(=O)C[C@H]2c3cc(OCc4ccccc4)c(OCc4ccccc4)cc3CCN12 (relative stereo) | < 4.70 | < 4.70 | < 4.70 | < 4.70 | < 4.70 | < 4.70 | < 4.70 |
| O=C1C=CN2CCc3cc(OCc4ccccc4)c(OCc4ccccc4)cc3C2C1 (stereo unspecified) | < 4.70 | < 4.70 | < 4.70 | < 4.70 | < 4.70 | < 4.70 | < 4.70 |
| C[C@@H]1CC(=O)C[C@H]2c3cc(OCc4ccc(C(C)(C)C)cc4)c(OCc4ccc(C(C)(C)C)cc4)cc3CCN12 (relative stereo) | < 4.70 | < 4.70 | < 4.70 | < 4.70 | < 4.70 | < 4.70 | < 4.70 |
| COc1cc([C@@H]2C[C@@H](O)C[C@H]3c4cc(OCc5ccccc5)c(OCc5ccccc5)cc4CCN23)cc(OC)c1OC | < 4.70 | < 4.70 | < 4.70 | < 4.70 | < 4.70 | < 4.70 | < 4.70 |
| CCC[C@@H]1CC(=O)C[C@H]2c3cc(OCc4ccccc4)c(OCc4ccccc4)cc3CCN12 (relative stereo) | < 4.70 | < 4.70 | < 4.70 | < 4.70 | < 4.70 | < 4.70 | < 4.70 |
| O[C@@H]1CCN2CCc3cc(OCc4ccccc4)c(OCc4ccccc4)cc3[C@@H]2C1 (relative stereo) | < 4.70 | < 4.70 | < 4.70 | < 4.70 | < 4.70 | < 4.70 | < 4.70 |
